Laboratory results published in ChEMBL document CHEMBL1759943, “Design and synthesis of novel enhanced water soluble hydroxyethyl analogs of combretastatin A-4” (Bioorg Med Chem Lett, 2011).
≈ marks a conversion by molar mass, not a printed value.

Legend:
L1210 [1] = assay: Antiproliferative activity against mouse L1210 cells after 72 hrs by MTT assay; assay type: functional, cell-based; conditions: L1210, 72 h
Summary of the method: (§1)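 Murine L1210 lymphoma and B16 melanoma cells in culture were given 72-h continuous exposure to compound, and viability was read by MTT assay. IC50 was taken as the readout.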

B16 = assay: Antiproliferative activity against mouse B16 cells after 72 hrs by MTT assay; assay type: functional, cell-based; conditions: B16, 72 h; summary of the method: as §1
CCRF-CEM = assay: Cytotoxicity against human CCRF-CEM cells; assay type: functional
HL-60 = assay: Cytotoxicity against human HL60 cells; assay type: functional
MOLT-4 = assay: Cytotoxicity against human MOLT4 cells; assay type: functional
RPMI-8226 = assay: Cytotoxicity against human RPMI8226 cells; assay type: functional
A549 = assay: Cytotoxicity against human A549 cells; assay type: functional
EKVX = assay: Cytotoxicity against human EKVX cells; assay type: functional
HOP-62 = assay: Cytotoxicity against human HOP62 cells; assay type: functional
HOP-92 = assay: Cytotoxicity against human HOP92 cells; assay type: functional
NCI-H226 = assay: Cytotoxicity against human NCI-H226 cells; assay type: functional; conditions: NCI-H226, read-out: pGI50 (converted)
NCI-H23 = assay: Cytotoxicity against human NCI-H23 cells; assay type: functional
NCI-H322M = assay: Cytotoxicity against human NCI-H322M cells; assay type: functional
NCI-H460 = assay: Cytotoxicity against human NCI-H460 cells; assay type: functional
NCI-H522 = assay: Cytotoxicity against human NCI-H522 cells; assay type: functional
COLO 205 = assay: Cytotoxicity against human COLO205 cells; assay type: functional
HCC 2998 = assay: Cytotoxicity against human HCC2998 cells; assay type: functional
HCT-116 = assay: Cytotoxicity against human HCT116 cells; assay type: functional
HCT-15 = assay: Cytotoxicity against human HCT15 cells; assay type: functional
HT-29 = assay: Cytotoxicity against human HT-29 cells; assay type: functional
KM12 = assay: Cytotoxicity against human KM12 cells; assay type: functional
SW-620 = assay: Cytotoxicity against human SW620 cells; assay type: functional
SF-268 = assay: Cytotoxicity against human SF268 cells; assay type: functional
SF-295 = assay: Cytotoxicity against human SF295 cells; assay type: functional
U-251 = assay: Cytotoxicity against human U251 cells; assay type: functional
LOX IMVI = assay: Cytotoxicity against human LOXIMVI cells; assay type: functional
M14 = assay: Cytotoxicity against human M14 cells; assay type: functional
K562 = assay: Cytotoxicity against human K562 cells; assay type: functional
MDA-MB-435 [2] = assay: Cytotoxicity against human MDA-MB-435 cells; assay type: functional, cell-based
SK-MEL-2 = assay: Cytotoxicity against human SK-MEL-2 cells; assay type: functional
SK-MEL-28 = assay: Cytotoxicity against human SK-MEL-28 cells; assay type: functional; conditions: SK-MEL-28, read-out: pGI50 (converted)
SK-MEL-5 = assay: Cytotoxicity against human SK-MEL-5 cells; assay type: functional
UACC-257 = assay: Cytotoxicity against human UACC257 cells; assay type: functional; conditions: UACC-257, read-out: pGI50 (converted)
UACC-62 = assay: Cytotoxicity against human UACC62 cells; assay type: functional
IGROV-1 = assay: Cytotoxicity against human IGROV1 cells; assay type: functional
OVCAR-3 = assay: Cytotoxicity against human OVCAR3 cells; assay type: functional
OVCAR-4 = assay: Cytotoxicity against human OVCAR4 cells; assay type: functional
OVCAR-5 = assay: Cytotoxicity against human OVCAR5 cells; assay type: functional
OVCAR-8 = assay: Cytotoxicity against human OVCAR8 cells; assay type: functional
NCI/ADR-RES = assay: Cytotoxicity against human NCI/ADR-RES cells; assay type: functional
SK-OV-3 = assay: Cytotoxicity against human SKOV3 cells; assay type: functional
786-0 = assay: Cytotoxicity against human 786-0 cells; assay type: functional
A498 = assay: Cytotoxicity against human A498 cells; assay type: functional
CAKI-1 = assay: Cytotoxicity against human Caki1 cells; assay type: functional
[3] = Cytotoxicity against human RXF 393NL cells; assay type: functional
SN12C = assay: Cytotoxicity against human SN12C cells; assay type: functional
TK-10 = assay: Cytotoxicity against human TK10 cells; assay type: functional
UO-31 = assay: Cytotoxicity against human UO31 cells; assay type: functional
PC-3 = assay: Cytotoxicity against human PC3 cells; assay type: functional
DU-145 = assay: Cytotoxicity against human DU145 cells; assay type: functional
MCF7 = assay: Cytotoxicity against human MCF7 cells; assay type: functional
MDA-MB-231 = assay: Cytotoxicity against human MDA-MB-231 cells; assay type: functional
[4] = Cytotoxicity against human Hs 578T cells; assay type: functional
BT-549 = assay: Cytotoxicity against human BT549 cells; assay type: functional
ACHN = assay: Cytotoxicity against human ACHN cells; assay type: functional
MDA-MB-468 = assay: Cytotoxicity against human MDA-MB-468 cells; assay type: functional
A10 = assay: Disruption of microtubule organization in rat A10 cells assessed as loss of interphase microtubules; assay type: functional, cell-based
MDA-MB-435 [5] = assay: Ratio of EC50 for disruption of interphase microtubule organization in rat A10 cells to IC50 for human MDA-MB-435 cells; assay type: functional
L1210 [6] = assay: Antitumor activity against mouse L1210 cells xenografted in DBA2 mouse assessed as reduction in tumor volume at 75 mg/kg, ip administered once daily on day 1, 3, 5, 7, 9, 11, 13, 15, 17 measured on day 19 relative to control; assay type: functional; parameters: scale not given: the % may be the effect or the level left; conditions: route intraperitoneal
Summary of the method: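 Female DBA2 mice were inoculated with L1210 leukemia cells on the right flank. Compound was given ip at 75 mg/kg once on each of days 1, 3, 5, 7, 9, 11, 13, 15 and 17 after inoculation, in 100 µL injections; controls got vehicle alone. Tumor volume was compared with vehicle controls on day 19.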

Mus musculus [7] = assay: Toxicity in DBA2 mouse assessed as change in body weight at 75 mg/kg, ip administered once daily on day 1, 5, 9, 13, 17; assay type: organism-based; parameters: dose 75 mg/kg, route intraperitoneal; conditions: in vivo
Summary of the method: (§2)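 Healthy, non-tumor-bearing female DBA2 mice given 75 mg/kg on days 1, 5, 9, 13 and 17. Toxicity was judged at the end of the experiment from body weight change, blood cell counts, and the gross color and texture of the kidneys, liver and spleen.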

Mus musculus [8] = assay: Toxicity in DBA2 mouse assessed as change in blood cell count at 75 mg/kg, ip administered once daily on day 1, 5, 9, 13, 17; assay type: organism-based; parameters: dose 75 mg/kg, route intraperitoneal; conditions: in vivo; summary of the method: as §2
Mus musculus [9] = assay: Toxicity in DBA2 mouse assessed as change in color and texture of kidney at 75 mg/kg, ip administered once daily on day 1, 5, 9, 13, 17; assay type: organism-based; parameters: dose 75 mg/kg, route intraperitoneal; conditions: in vivo; summary of the method: as §2
Mus musculus [10] = assay: Toxicity in DBA2 mouse assessed as change in color and texture of liver at 75 mg/kg, ip administered once daily on day 1, 5, 9, 13, 17; assay type: organism-based; parameters: dose 75 mg/kg, route intraperitoneal; conditions: in vivo; summary of the method: as §2
Mus musculus [11] = assay: Toxicity in DBA2 mouse assessed as change in color and texture of spleen at 75 mg/kg, ip administered once daily on day 1, 5, 9, 13, 17; assay type: organism-based; parameters: dose 75 mg/kg, route intraperitoneal; conditions: in vivo; summary of the method: as §2
[12] = Aqueous solubility of the compound after 6 hrs; assay type: physicochemical
Summary of the method: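 Solubility was measured with a modified filter-plate protocol, assay maximum 500 µM. Each compound had its own standard curve, diluted into 80:20 aqueous buffer:acetonitrile at 5% DMSO (v/v) final. The aqueous sample was mixed 6 h and centrifuged. Supernatant absorbance gave concentration from the standard curve.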

COc1ccc(OC)c(/C=C(/c2cc(OC)c(OC)c(OC)c2)C(C)O)c1 (stereo unspecified)
IC50 (L1210 [1]): > 100000 nM | IC50 (B16): > 100000 nM

COc1cc(/C(=C/c2ccccc2)C(C)O)cc(OC)c1OC (stereo unspecified)
IC50 (L1210 [1]): > 100000 nM | IC50 (B16): > 100000 nM

COc1cc(/C(=C/c2ccc([N+](=O)[O-])cc2)C(C)O)cc(OC)c1OC (stereo unspecified)
IC50 (L1210 [1]): > 100000 nM | IC50 (B16): > 100000 nM

COc1cc(/C=C(/c2cc(OC)c(OC)c(OC)c2)C(C)O)cc(OC)c1OC (stereo unspecified)
IC50 (L1210 [1]): 51500 nM | IC50 (B16): 84000 nM

COc1cc(/C(=C/c2ccc(Cl)cc2)C(C)O)cc(OC)c1OC (stereo unspecified)
IC50 (L1210 [1]): > 100000 nM | IC50 (B16): > 100000 nM

COc1cc(/C(=C/c2ccc(C)cc2)C(C)O)cc(OC)c1OC (stereo unspecified)
IC50 (L1210 [1]): 33500 nM | IC50 (B16): > 100000 nM

COc1ccc(/C=C(/c2cc(OC)c(OC)c(OC)c2)C(C)O)cc1OC (stereo unspecified)
IC50 (L1210 [1]): 69000 nM | IC50 (B16): > 100000 nM

COc1cc(/C(=C/c2ccc(Cl)c(Cl)c2)C(C)O)cc(OC)c1OC (stereo unspecified)
IC50 (L1210 [1]): 18500 nM | IC50 (B16): 51500 nM

COc1cc(/C(=C/c2ccc(Br)cc2)C(C)O)cc(OC)c1OC (stereo unspecified)
IC50 (L1210 [1]): > 100000 nM | IC50 (B16): > 100000 nM

COc1cc(/C(=C/c2cccc([N+](=O)[O-])c2)C(C)O)cc(OC)c1OC (stereo unspecified)
IC50 (L1210 [1]): > 100000 nM | IC50 (B16): > 100000 nM

COc1ccc(/C=C(/c2cc(OC)c(OC)c(OC)c2)C(C)O)cc1O (stereo unspecified)
IC50 (L1210 [1]): 4100 nM | IC50 (B16): 16100 nM | GI50 (CCRF-CEM): 2450 nM | GI50 (HL-60): 479 nM | GI50 (MOLT-4): 4680 nM | GI50 (RPMI-8226): 3470 nM | GI50 (A549): 3020 nM | GI50 (EKVX): 5620 nM | GI50 (HOP-62): 4070 nM | GI50 (HOP-92): 209 nM | GI50 (NCI-H226): > 100000 nM | GI50 (NCI-H23): 3720 nM | GI50 (NCI-H322M): 3980 nM | GI50 (NCI-H460): 490 nM | GI50 (NCI-H522): 457 nM | GI50 (COLO 205): 27500 nM | GI50 (HCC 2998): 2820 nM | GI50 (HCT-116): 479 nM | GI50 (HCT-15): 617 nM | GI50 (HT-29): 4070 nM | GI50 (KM12): 389 nM | GI50 (SW-620): 363 nM | GI50 (SF-268): 1000 nM | GI50 (SF-295): 1860 nM | GI50 (U-251): 575 nM | GI50 (LOX IMVI): 891 nM | GI50 (M14): 631 nM | GI50 (K562): 550 nM | GI50 (MDA-MB-435 [2]): 200 nM | IC50 (MDA-MB-435 [2]): 880 nM | GI50 (MDA-MB-435 [2]; read-out: pGI50 (converted)): 229 nM | GI50 (SK-MEL-2): 692 nM | GI50 (SK-MEL-28): > 100000 nM | GI50 (SK-MEL-5): 417 nM | GI50 (UACC-257): > 100000 nM | GI50 (UACC-62): 468 nM | GI50 (IGROV-1): 851 nM | GI50 (OVCAR-3): 245 nM | GI50 (OVCAR-4): 4270 nM | GI50 (OVCAR-5): 5620 nM | GI50 (OVCAR-8): 1320 nM | GI50 (NCI/ADR-RES): 447 nM | GI50 (SK-OV-3): 1020 nM | GI50 (786-0): 4170 nM | GI50 (A498): 759 nM | GI50 (CAKI-1): 4570 nM | GI50 [3]: 324 nM | GI50 (SN12C): 6610 nM | GI50 (TK-10): 4070 nM | GI50 (UO-31): 2340 nM | GI50 (PC-3): 501 nM | GI50 (DU-145): 1450 nM | GI50 (MCF7): 389 nM | GI50 (MDA-MB-231): 2140 nM | GI50 [4]: 324 nM | GI50 (BT-549): 813 nM | GI50 (ACHN): 575 nM | GI50 (MDA-MB-468): 501 nM | EC50 (A10): 21200 nM | Ratio (MDA-MB-435 [5]): 24 | Activity (L1210 [6]): 50% | Activity (Mus musculus [7]): Non-toxic | Activity (Mus musculus [8]): Non-toxic | Activity (Mus musculus [9]): Non-toxic | Activity (Mus musculus [10]): Non-toxic | Activity (Mus musculus [11]): Non-toxic | solubility at 6 h [12]: 479 µM (≈ 173 µg/mL)

COc1ccc(/C=C(/c2cc(OC)c(OC)c(OC)c2)C(C)O)cc1 (stereo unspecified)
IC50 (L1210 [1]): 3900 nM | IC50 (B16): 17500 nM

COc1ccc(/C=C(/c2cc(OC)c(OC)c(OC)c2)C(C)O)cc1[N+](=O)[O-] (stereo unspecified)
IC50 (L1210 [1]): 67500 nM | IC50 (B16): > 100000 nM
